Experimental data as given in ChEMBL document CHEMBL1133091, “Syntheses and structure-activity relationships of 5,6,7, 8-tetrahydro-5,5,8,8-tetramethyl-2-quinoxaline derivatives with retinoic acid receptor alpha agonistic activity” (J Med Chem, 2000).

How the values were obtained:
[1] = target: T1, Retinoic acid receptor gamma (Homo sapiens, UniProt P13631); assay: Binding affinity for Retinoic Acid Receptor gamma (RAR gamma)
T1 sequence (P13631 whole entry): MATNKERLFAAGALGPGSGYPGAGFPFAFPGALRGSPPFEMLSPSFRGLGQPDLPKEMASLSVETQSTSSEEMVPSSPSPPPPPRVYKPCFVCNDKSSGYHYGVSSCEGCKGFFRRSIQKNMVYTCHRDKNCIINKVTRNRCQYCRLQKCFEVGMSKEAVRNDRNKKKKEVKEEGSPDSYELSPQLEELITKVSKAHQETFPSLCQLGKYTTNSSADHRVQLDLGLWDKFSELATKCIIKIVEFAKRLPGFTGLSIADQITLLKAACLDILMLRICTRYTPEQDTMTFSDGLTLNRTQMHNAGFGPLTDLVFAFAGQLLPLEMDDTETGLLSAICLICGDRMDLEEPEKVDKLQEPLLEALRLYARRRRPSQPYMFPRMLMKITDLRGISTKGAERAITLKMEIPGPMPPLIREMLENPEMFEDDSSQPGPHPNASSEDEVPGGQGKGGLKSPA
Summary of the method: (§1)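 Competitive binding to individual RAR isoforms with [3H]ATRA as radioligand. IC50 for each receptor divided by the ATRA IC50 and reported as relative IC50 (mean ± SEM). nd means relative IC50 > 1000.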

[2] = target: T2, Retinoic acid receptor beta (Homo sapiens, UniProt P10826); assay: Binding affinity for Retinoic Acid Receptor beta (RAR beta)
T2 sequence (P10826 whole entry): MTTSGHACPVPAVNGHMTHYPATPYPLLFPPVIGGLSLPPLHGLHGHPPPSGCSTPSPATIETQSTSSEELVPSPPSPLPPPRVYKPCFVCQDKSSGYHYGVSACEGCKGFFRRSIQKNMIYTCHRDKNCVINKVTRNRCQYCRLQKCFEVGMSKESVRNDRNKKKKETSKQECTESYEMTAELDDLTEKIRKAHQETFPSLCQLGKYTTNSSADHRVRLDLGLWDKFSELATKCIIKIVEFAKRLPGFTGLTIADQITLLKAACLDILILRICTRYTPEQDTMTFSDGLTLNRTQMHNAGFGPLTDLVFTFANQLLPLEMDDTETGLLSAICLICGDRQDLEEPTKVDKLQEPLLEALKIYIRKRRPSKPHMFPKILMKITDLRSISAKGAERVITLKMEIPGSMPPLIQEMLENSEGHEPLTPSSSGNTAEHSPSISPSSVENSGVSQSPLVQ
Summary of the method: (§2)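 Competitive binding to each RAR isoform using [³H]ATRA as radioligand. IC50 for each receptor was divided by the ATRA IC50 on the same receptor to give relative IC50 (mean ± SEM). Values were labelled not detectable when relative IC50 > 1000.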

[3] = target: T3, Retinoic acid receptor alpha (Homo sapiens, UniProt P10276); assay: (§3) Binding affinity for Retinoic Acid Receptor alpha (RAR alpha); summary of the method: as §1
T3 sequence (P10276 whole entry): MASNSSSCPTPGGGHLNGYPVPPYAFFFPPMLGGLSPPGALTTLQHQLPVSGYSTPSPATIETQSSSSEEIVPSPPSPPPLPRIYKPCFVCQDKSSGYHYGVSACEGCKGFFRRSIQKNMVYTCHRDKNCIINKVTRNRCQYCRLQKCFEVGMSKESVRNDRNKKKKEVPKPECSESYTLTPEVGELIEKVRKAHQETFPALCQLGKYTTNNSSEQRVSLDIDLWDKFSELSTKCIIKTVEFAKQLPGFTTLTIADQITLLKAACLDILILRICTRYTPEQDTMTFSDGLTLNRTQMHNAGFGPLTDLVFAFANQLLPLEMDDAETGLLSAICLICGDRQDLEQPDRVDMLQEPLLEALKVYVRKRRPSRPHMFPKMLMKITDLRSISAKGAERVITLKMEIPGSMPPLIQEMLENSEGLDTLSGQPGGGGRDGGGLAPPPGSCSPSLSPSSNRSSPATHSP

[4] = target: T4, Retinoic acid receptor alpha (Homo sapiens) (UniProt P10276); assay: Transcriptional activation of Retinoic Acid Receptor alpha (RAR alpha); type: functional
T4 sequence (whole entry): T3 sequence (P10276 whole entry)
Summary of the method: (§4)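 Receptor and reporter vectors were lipofected into COS-1 cells. After 4 h the medium was changed to DMEM/10% FBS for 20 h. Cells were reseeded at 3 × 10⁴/well and compounds added 6 h later, in log dilutions from 3.0 × 10^-6 to 1.0 × 10^-10 M in duplicate. Supernatant PLAP activity was read after 48 h. EC30 (30% of maximal response) was normalized to ATRA.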

[5] = target: T4, Retinoic acid receptor alpha (Homo sapiens); settings: HL-60
[6] = target: T5, Retinoic acid receptor gamma (Homo sapiens) (UniProt P13631); assay: (§5) Transcriptional activation of Retinoic Acid Receptor gamma (RAR gamma); type: functional; summary of the method: as §4
T5 sequence (whole entry): T1 sequence (P13631 whole entry)

[7] = target: T6, Retinoic acid receptor beta (Homo sapiens) (UniProt P10826); assay: Transcriptional activation of Retinoic Acid Receptor beta (RAR beta); type: functional; summary of the method: as §4
T6 sequence (whole entry): T2 sequence (P10826 whole entry)

[8] = target: T5, Retinoic acid receptor gamma (Homo sapiens); assay: as §5; summary of the method: as §4
[9] = target: T4, Retinoic acid receptor alpha (Homo sapiens); assay: Induction of HL-60 cell differentiation at Retinoic Acid Receptor alpha (RAR alpha); type: functional, cell-based
Summary of the method: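 HL60 cells (1 × 10⁵ in 1 mL RPMI1640) were exposed to compounds for 5 days, in log dilutions from 1.0 × 10^-5 to 1.0 × 10^-12 M in duplicate. Differentiation was read as cell-surface CD11b expression by FACS. Values are averages of at least two experiments.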

[10] = target: T1, Retinoic acid receptor gamma; assay: Binding affinity for Retinoic acid receptor gamma; summary of the method: as §2
[11] = target: T4, Retinoic acid receptor alpha (Homo sapiens); settings: COS-1
[12] = target: T6, Retinoic acid receptor beta (Homo sapiens); assay: Transcriptional activation in COS-1 cells expressing Retinoic Acid Receptor beta (RAR beta); type: functional, cell-based; summary of the method: as §4
[13] = target: T5, Retinoic acid receptor gamma (Homo sapiens); assay: Transcriptional activation in COS-1 cells expressing Retinoic Acid Receptor gamma (RAR gamma); type: functional, cell-based
Summary of the method: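 Receptor and reporter vectors were lipofected into COS-1 cells for 4 h, then cultured 20 h in DMEM/10% FBS. Cells were reseeded at 3 × 10⁴ per well. After 6 h, compound was added in log dilutions from 1.0 × 10^-10 to 3.0 × 10^-6 M in duplicate. Supernatant PLAP activity was read after 48 h. EC30 was normalised to ATRA EC30 (mean ± SEM).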

[14] = target: T3, Retinoic acid receptor alpha; assay: as §3; remark: listed apart in the source
[15] = target: T4, Retinoic acid receptor alpha (Homo sapiens); assay: Transcriptional activation in COS-1 cells expressing Retinoic Acid Receptor alpha (RAR alpha); type: functional, cell-based; summary of the method: as §4
[16] = target: T3, Retinoic acid receptor alpha; assay: Binding affinity for Retinoic Acid Receptor alpha (RAR alpha).; summary of the method: as §1

Structure (SMILES)	IC50 [1] [nM]	IC50 [2] [nM]	IC50 [3] [nM]	EC30 [4] [nM]	ED30 [5] [nM]	EC30 [6] [nM]	EC30 [7] [nM]	also measured
CC1(C)CCC(C)(C)c2nc(-c3cc(-c4ccc(C(=O)O)cc4)co3)cnc21	27	2.5	19	0.35	0.21	0.76	0.18	–
CC1(C)CCC(C)(C)c2nc(-c3cc(-c4ccc(C(=O)O)cc4)cs3)cnc21	2	4.5	2.4	0.87	9.5	0.72	0.5	–
CC1(C)CCC(C)(C)c2nc(-c3cc(-c4ccc(C(=O)O)cc4)[nH]n3)cnc21	–	290	–	1.7	2.1	3.9	0.85	–
Cn1c(-c2ccc(C(=O)O)cc2)ccc1-c1cnc2c(n1)C(C)(C)CCC2(C)C	–	–	–	38	–	–	14	EC30 [8]: 120 nM; ED30 [9]: 240 nM
CC1(C)CCC(C)(C)c2nc(-c3cc(-c4ccc(C(=O)O)cc4)c[nH]3)cnc21	150	–	–	11	140	1.6	4.5	–
CC1(C)CCC(C)(C)c2nc(-c3csc(-c4ccc(C(=O)O)cc4)n3)cnc21	3.6	21	83	5.2	11	0.34	0.39	–
CC1(C)CCC(C)(C)c2cc(-c3ccc(-c4ccc(C(=O)O)cc4)[nH]3)ccc21	–	100	–	–	0.54	–	–	IC50 [10]: 21 nM; EC30 [11]: 0.34 nM; EC30 [12]: 3.9 nM; EC30 [13]: 3.5 nM; IC50 [14]: 0.45 nM
CC1(C)CCC(C)(C)c2cc(C(=O)Nc3ccc(C(=O)O)cc3)ccc21	–	–	–	–	–	–	–	EC30 [12]: 12 nM; EC30 [13]: 33 nM
CC1(C)CCC(C)(C)c2nc(-c3ccc(-c4ccc(C(=O)O)cc4)o3)cnc21	4.6	39	32	1.8	2.1	1.5	0.38	–
CC1(C)CCC(C)(C)c2cc(NC(=O)c3ccc(C(=O)O)cc3)ccc21	–	–	–	–	–	–	–	EC30 [12]: 48 nM; EC30 [13]: 150 nM
CC1(C)CCC(C)(C)c2nc(-c3c[nH]c(-c4ccc(C(=O)O)cc4)n3)cnc21	–	–	–	80	–	–	40	EC30 [8]: 39 nM; ED30 [9]: 20 nM
CC1(C)CCC(C)(C)c2nc(-c3ccc(-c4ccc(C(=O)O)cc4)s3)cnc21	17	36	130	15	40	2.1	0.73	–
CC1(C)CCC(C)(C)c2nc(-c3ccc(-c4ccc(C(=O)O)cc4)[nH]3)cnc21	–	230	2.2	–	0.11	–	–	IC50 [10]: 310 nM; EC30 [15]: 0.32 nM; EC30 [12]: 2.5 nM; EC30 [13]: 20 nM
CC1(C)CCC(C)(C)c2nc(C(=O)Nc3ccc(C(=O)O)cc3)cnc21	–	140	–	0.15	0.87	1.6	0.4	IC50 [16]: 40 nM
